High-throughput results deposited in PubChem by The Scripps Research Institute Molecular Screening Center.
M5 antag – human M5 muscarinic receptor antagonists, primary screen, CHO cells, Fluo-8 calcium fluorescence; actives 0.59% (n = 360,000); AID 624040, 2012; inhibition, % at 3 µM; Muscarinic acetylcholine receptor M5 (Homo sapiens), P08912; CHO-hM5 cells, ACh EC80;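 active = inhibition above a per-plate cutoff, the mean of that plate's test compounds plus 3 SD, cut at about 27% in these data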
Target sequence (P08912 whole entry, looked up): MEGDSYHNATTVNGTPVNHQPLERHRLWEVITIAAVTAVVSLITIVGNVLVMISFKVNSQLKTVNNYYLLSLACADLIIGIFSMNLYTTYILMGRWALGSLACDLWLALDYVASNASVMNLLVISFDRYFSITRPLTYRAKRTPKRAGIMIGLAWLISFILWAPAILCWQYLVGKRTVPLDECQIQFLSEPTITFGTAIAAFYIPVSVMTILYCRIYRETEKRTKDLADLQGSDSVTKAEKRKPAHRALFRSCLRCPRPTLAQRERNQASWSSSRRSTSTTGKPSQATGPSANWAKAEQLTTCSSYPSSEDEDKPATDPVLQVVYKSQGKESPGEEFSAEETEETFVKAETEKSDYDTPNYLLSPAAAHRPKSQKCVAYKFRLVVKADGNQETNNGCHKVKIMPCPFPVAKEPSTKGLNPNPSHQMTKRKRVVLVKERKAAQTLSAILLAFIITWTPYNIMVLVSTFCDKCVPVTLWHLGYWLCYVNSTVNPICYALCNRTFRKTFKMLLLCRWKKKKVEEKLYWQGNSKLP
M4 antag – human M4 muscarinic receptor antagonists, primary screen, CHO cells, Fluo-8 calcium fluorescence; Muscarinic acetylcholine receptor M4 (Homo sapiens), P08173; CHO-hM4 cells, ACh EC80; inhibition, % at 3 µM; actives 0.73% (n = 360,000); AID 624125, 2012;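 active = inhibition above its plate's cutoff, the mean inhibition of sample wells plus 3 SD, cut at about 27% in these data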
CHRM5 agonist – human M5 muscarinic receptor agonists, primary screen, CHO-K1 cells, Fluo-8 calcium fluorescence. Muscarinic acetylcholine receptor M5 (Homo sapiens), P08912. CHO-K1 hM5 cells; 0% DMSO wells, 100% maximal acetylcholine response. activation, % at 3 µM. actives 0.19% (n = 360,000);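 active = activation above the run's mean over test compounds plus 3 SD, cut at about 23% in these data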;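 also: signal is peak over basal fluorescence ratio across the kinetic read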
CHRM5 PAM – human M5 muscarinic receptor positive allosteric modulators, primary screen, CHO-K1 cells, Fluo-8 calcium fluorescence; Muscarinic acetylcholine receptor M5 (Homo sapiens), P08912; CHO-K1 hM5, ACh EC20 PAM; 0% = ACh EC20, 100% = ACh EC100; activation, % at 3 µM; actives 0.3% (n = 360,000); AID 624038, 2012;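 active = activation above the run cutoff, the mean activation of all test compounds plus 3 SD, cut at about 18% in these data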
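Measured by: Fluo-8 calcium fluorescence; material: human M5 receptor in CHO-K1 cells; schedule: Post-acetylcholine fluorescence recording 140 s; benchmarks: low control EC20 acetylcholine (0%), high control EC100 acetylcholine (100%); read-out: Max/basal fluorescence ratio as % of EC20–EC100 ACh window; compound: single dose, 3 µM nominal final test concentration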
CHRM4 agonist – human M4 muscarinic receptor agonists, primary screen, CHO-K1 cells, Fluo-8 calcium fluorescence. actives 0.14% (n = 360,000). CHO-K1 hM4/Gqi5; vehicle 0%, full acetylcholine response 100%. activation, % at 3 µM;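 active = activation above the run mean over all test wells plus 3 SD, cut at about 32% in these data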;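 also: peak over basal fluorescence ratio per well then scaled between controls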
M4 PAM – human M4 muscarinic receptor positive allosteric modulators, primary screen, CHO-K1 cells, Fluo-8 calcium fluorescence | Muscarinic acetylcholine receptor M4 (Homo sapiens), P08173 | CHO-K1 hM4/Gqi5, ACh EC20; 0% = ACh EC20, 100% = maximal ACh | activation, % at 3 µM | actives 0.4% (n = 360,000);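 active = activation above its plate's cutoff, the mean activation of sample wells plus 3 SD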
Numbers stand for hits. Shown are actives, neighbours in structure and some others; about 1.8% of the full set was active somewhere.

Screening CCN(CC)CCOC(=O)C1(C2CCCCC2)CCCCC1 returned M5 antag 99, M4 antag 98, CHRM5 agonist inactive, CHRM5 PAM inactive, CHRM4 agonist inactive and M4 PAM inactive.
CCOc1ccc2c(c1)N(C(=O)CN1C(=O)CCC1=O)C(C)(C)C=C2C was read as M5 antag inactive, M4 antag inactive, CHRM5 agonist inactive, CHRM5 PAM inactive, CHRM4 agonist inactive and M4 PAM inactive.
For O=C(NC(=O)N1CCN(C(c2ccccc2)c2ccccc2)CC1)c1ccccc1 the results were M5 antag inactive, M4 antag 29.8, CHRM5 agonist inactive, CHRM5 PAM inactive, CHRM4 agonist inactive and M4 PAM inactive.
Fc1cccc(Cc2c(-c3ccco3)nc3ccc(Br)cn23)c1 was read as M5 antag inactive, M4 antag inactive, CHRM5 agonist inactive, CHRM5 PAM inactive, CHRM4 agonist inactive and M4 PAM inactive.
For N#Cc1ccccc1NS(=O)(=O)c1cc2c3c(c1)CCC(=O)N3CCC2 the results were M5 antag inactive, M4 antag inactive, CHRM5 agonist inactive, CHRM5 PAM inactive, CHRM4 agonist inactive and M4 PAM inactive.
For COc1cccc(CNC(=O)CCC2CCCN(C3CCOCC3)C2)c1 (stereo not given) the results were M5 antag inactive, M4 antag inactive, CHRM5 agonist inactive, CHRM5 PAM inactive, CHRM4 agonist inactive and M4 PAM inactive.
`COc1ccccc1-n1c(-c2ccccc2)c[n+]2c1CCc1ccccc1-2` gave M5 antag 31.0, M4 antag 33.8, CHRM5 agonist inactive, CHRM5 PAM inactive, CHRM4 agonist inactive and M4 PAM inactive.
`CC(C)C[C@H]1CN=C(Nc2ccccc2)N1CCc1cccc(F)c1` gave M5 antag 38, M4 antag 62, CHRM5 agonist 74, CHRM5 PAM inactive, CHRM4 agonist 126 and M4 PAM inactive.
`CCOC(=O)CSc1nc(C)c2cccc(C)c2n1` gave M5 antag inactive, M4 antag inactive, CHRM5 agonist inactive, CHRM5 PAM 19.2, CHRM4 agonist inactive and M4 PAM inactive.
Screening CC1(C)Cc2ccccc2C(c2cc3ccccc3oc2=O)=N1 returned M5 antag inactive, M4 antag inactive, CHRM5 agonist inactive, CHRM5 PAM inactive, CHRM4 agonist inactive and M4 PAM inactive.
Screening COc1ccc(Nc2nc(NCCN3CCOCC3)nc(Nc3ccc(OC)cc3)n2)cc1 returned M5 antag inactive, M4 antag inactive, CHRM5 agonist inactive, CHRM5 PAM inactive, CHRM4 agonist inactive and M4 PAM inactive.
`CC1=C(C(=O)N(C(C)C)C(C)C)CC(CC(=O)NC2CC2)C(=O)N1CCC1=CCCCC1` (stereo not given) gave M5 antag inactive, M4 antag inactive, CHRM5 agonist inactive, CHRM5 PAM inactive, CHRM4 agonist inactive and M4 PAM inactive.
Clc1ccc2c(c1)C(N1CCNCC1)Cc1ccccc1S2 (stereo not given) was read as M5 antag 97, M4 antag 82, CHRM5 agonist inactive, CHRM5 PAM inactive, CHRM4 agonist inactive and M4 PAM inactive.
Cc1cccc(CCN2C(Nc3ccccc3)=NC[C@@H]2CC(C)C)c1 was read as M5 antag inactive, M4 antag 59, CHRM5 agonist 58, CHRM5 PAM inactive, CHRM4 agonist 137 and M4 PAM inactive.
`COc1ccc(OCC(=O)NCCNC(=O)c2cccnc2)cc1` gave M5 antag 48, M4 antag inactive, CHRM5 agonist inactive, CHRM5 PAM inactive, CHRM4 agonist inactive and M4 PAM inactive.
Screening O=C(NCCN1CCOCC1)c1ccc(Cl)c(S(=O)(=O)NCc2ccccc2)c1 returned M5 antag inactive, M4 antag inactive, CHRM5 agonist inactive, CHRM5 PAM inactive, CHRM4 agonist inactive and M4 PAM 22.0.
For Cc1nn(-c2ccccc2)c(C)c1C(=O)OC(C)C(=O)NC1CCCCC1 (stereo not given) the results were M5 antag inactive, M4 antag inactive, CHRM5 agonist inactive, CHRM5 PAM inactive, CHRM4 agonist inactive and M4 PAM inactive.
Screening CC1CCN(CCCCOc2ccc(C(=O)c3ccccc3)cc2)CC1 returned M5 antag inactive, M4 antag 42.2, CHRM5 agonist inactive, CHRM5 PAM inactive, CHRM4 agonist inactive and M4 PAM inactive.
COc1ccc(CCNC(=O)c2cc3cc(Cl)ccc3nc2N)cc1OC was read as M5 antag inactive, M4 antag inactive, CHRM5 agonist inactive, CHRM5 PAM inactive, CHRM4 agonist inactive and M4 PAM inactive.
For CCCSc1nc(C)c(CC(=O)O)c(=O)[nH]1 the results were M5 antag inactive, M4 antag inactive, CHRM5 agonist inactive, CHRM5 PAM inactive, CHRM4 agonist inactive and M4 PAM 28.1.
O=C(COC(=O)/C=C/c1ccc(Cl)cc1Cl)NCCC1=CCCCC1 was read as M5 antag inactive, M4 antag 28, CHRM5 agonist inactive, CHRM5 PAM 27, CHRM4 agonist inactive and M4 PAM inactive.
CC1Cc2ccccc2N1S(=O)(=O)c1cccc(C(=O)NCc2ccco2)c1 (stereo not given) was read as M5 antag inactive, M4 antag inactive, CHRM5 agonist inactive, CHRM5 PAM inactive, CHRM4 agonist inactive and M4 PAM inactive.
`COc1cccc(CNC(=O)[C@@H]2CCCN2C(=O)[C@H]2CCCCN2C(=O)c2ccccc2C)c1` gave M5 antag inactive, M4 antag inactive, CHRM5 agonist inactive, CHRM5 PAM inactive, CHRM4 agonist inactive and M4 PAM inactive.
Screening COc1ccc(CNCC(O)(c2ccccc2)c2ccc(Cl)cc2)cc1 (stereo not given) returned M5 antag inactive, M4 antag 28.2, CHRM5 agonist inactive, CHRM5 PAM inactive, CHRM4 agonist inactive and M4 PAM inactive.
O=C(COC(=O)C1CC2C=CC1C2)Nc1cccc(S(=O)(=O)N2CCCCC2)c1 (stereo not given) was read as M5 antag inactive, M4 antag inactive, CHRM5 agonist inactive, CHRM5 PAM inactive, CHRM4 agonist inactive and M4 PAM inactive.
Screening Cc1ccc(S(=O)(=O)N(C)CCN(C)S(=O)(=O)c2ccc(C)cc2)cc1 returned M5 antag inactive, M4 antag inactive, CHRM5 agonist inactive, CHRM5 PAM inactive, CHRM4 agonist inactive and M4 PAM inactive.
Screening CC(C)c1ccc(CC(=O)N2CCC2(C)C(=O)NS(=O)(=O)c2ccc(Cl)s2)cc1 (stereo not given) returned M5 antag inactive, M4 antag inactive, CHRM5 agonist inactive, CHRM5 PAM inactive, CHRM4 agonist inactive and M4 PAM inactive.
